Data on four compounds can be found in PMC10764114 (ACS Omega, 2023).

Where two headings read alike, the source gives them in different places.

The term viability denotes a read-out of living cells in per cent, often relative to untreated cells. The IC50 is the point on the concentration scale where inhibition reaches its midpoint.

Series [1] has as its system human embryonic kidney HEK293 cell line. Briefly: MTT assay, cytotoxicity against normal HEK293 cells. Conditions: for cytotoxicity in noncancerous cells (HEK293): compared with malignant glioma U87 cells, 10-150 μM. In kind it is cell-based. Summed up:
(§1)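 Cells grown in DMEM (4.5 g/L glucose, 10% FBS, 1% penicillin/streptomycin) at 37 °C, 5% CO₂. Seeded at 1 × 10³ cells/well and left 24 h to adhere. Test compound added at 10, 40, 80, 100 or 150 μM for 48 h (text also states MTT added 24 h post-dosing). MTT in PBS added for 3 h, formazan dissolved in DMSO for 30 min, OD read at 550 nm, % viability calculated from absorbance.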
For orientation: Formazan colour is commonly taken as a measure of viable cells.

Test in series [2]: as above
In kind it is cell-based, human. Conditions: human, HEK293 cells. A digest of the protocol: as §1

The test system of series [3] is U87-malignant glioma (ATCC-HTB-14). Briefly: MTT assay, cytotoxicity against U87-malignant glioma cells. In kind it is cell-based, human. To be noted: for viability at 10 µM / viability at 40 µM / viability at 80 µM / viability at 100 µM / viability at 150 µM: read-out: % cell viability U87; for IC50: read-out: IC50 (μM ± SEM U87). A digest of the protocol: as §1
Where [4] appears, read: MTT assay, U87 malignant glioma cells, ± SEM.

As for `CC(C)Cc1ccc(C(C)C(=O)NN=Cc2ccc(OCC(=O)NN=Cc3ccc(O)cc3O)cc2)cc1` (stereo not shown) [5e, N′-(4-(2-(2-(2,4-Dihydroxybenzylidene)hydrazinyl)-2-oxoethoxy)benzylidene)-2-(4-isobutylphenyl)propanehydrazide], the “cytotoxicity in noncancerous cells (HEK293)” value in series [1] is recorded as “lower cytotoxicity”. In series [2], the viability at 48 h, 10 μM is 69.4%; the viability at 48 h, 40 μM came to 69.1%; the viability at 48 h, 80 μM was determined as 67.9%; the viability at 48 h, 100 μM is 62.1%. The viability at 48 h, 150 μM in series [2] was 50.8%. In series [3] (Homo sapiens, Glioma cell), the viability at 10 µM is 43.4%, the viability at 40 µM is 41%, the viability at 80 µM was 39.9% and the viability at 100 µM is 28.5%. Further, in series [3] (Homo sapiens, Glioma cell), the viability at 150 µM stood at 27.5% and the IC50 was 5.75 ± 0.43 µM.

On to “2-(4-Isobutyl phenyl)-N′-(4-(2-(2-(4-isopropylbenzylidene)hydrazinyl)-2-oxoethoxy)benzylidene)propanehydrazide [5s]”, for which the “% cell viability HEK293” value was determined as 58.72% in series [1] (concentration 10 (μM)); 58.38% in series [1] (concentration 40 (μM)); 51.45% in series [1] (concentration 80 (μM)); 49.00% in series [1] (concentration 100 (μM)); 39.29% in series [1] (concentration 150 (μM)). The “% cell viability U87” value in series [3] (concentration 10 (μM)) came to 145.03%; in series [3] (concentration 40 (μM)), 93.13%; in series [3] (concentration 80 (μM)), 92.16%; in series [3] (concentration 100 (μM)), 78.36%; in series [3] (concentration 150 (μM)), 69.18%. Moreover, the IC50 in series [3] (setting [4]) worked out at 43.73 ± 0.11 µM.

Take “2-(4-Isobutyl phenyl)-N′-(4-(2-oxo-2-(2-(−3,4,5-trimethoxybenzylidene)hydrazinyl)ethoxy)benzylidene)propanehydrazide [5g]”: the “% cell viability HEK293” value in series [1] (concentration 10 (μM)) is reported as 86.66%; in series [1] (concentration 40 (μM)) it was 75.46%; in series [1] (concentration 80 (μM)), 62.21%; in series [1] (concentration 100 (μM)), 62.12%; in series [1] (concentration 150 (μM)), 56.11%. Moreover, the “% cell viability U87” value in series [3] (concentration 10 (μM)) came out at 56.40%; in series [3] (concentration 40 (μM)) it was 47.40%; in series [3] (concentration 80 (μM)), 39.45%; in series [3] (concentration 100 (μM)), 33.32%; in series [3] (concentration 150 (μM)), 30.90%. The IC50 in series [3] (setting [4]) stood at 39.94 ± 0.16 µM.

With `COc1ccc(C=NNC(=O)COc2ccc(C=NNC(=O)C(C)c3ccc(CC(C)C)cc3)cc2)c(OC)c1` (stereo not shown) [5f, N′-(4-(2-(2-(2,4-Dimethoxybenzylidene)hydrazinyl)-2-oxoethoxy)benzylidene)-2-(4-isobutylphenyl)propanehydrazide], the “cytotoxicity in noncancerous cells (HEK293)” value in series [1] is “lower cytotoxicity”. In addition, in series [2], the viability at 48 h, 10 μM came to 103%; the viability at 48 h, 40 μM was determined as 79.2%; the viability at 48 h, 80 μM amounted to 71.9%; the viability at 48 h, 100 μM turned out to be 69.9%. The viability at 48 h, 150 μM in series [2] came to 63.5%. Further, in series [3] (Homo sapiens, Glioma cell), the viability at 10 µM was 54.1%, the viability at 40 µM is 44.2%, the viability at 80 µM came out at 38.7% and the viability at 100 µM was determined as 29%. In addition, in series [3] (Homo sapiens, Glioma cell), the viability at 150 µM was 21.6% and the IC50 came to 24.2 ± 0.46 µM.
